ChEMBL document CHEMBL1147110, “Antifungal drug susceptibility profile of Pichia anomala isolates from patients presenting with nosocomial fungemia” (2007)

Tests used:
Format in all cases: functional
Wickerhamomyces anomalus [1] = test: Antimicrobial susceptibility of Pichia anomala from nosocomial fungemia patient assessed as percent susceptible isolates at 0.015 ug/ml by EUCAST method
Procedure, shortened: (§1)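 EUCAST broth microdilution on the same 58 P. anomala isolates (52 bloodstream isolates from Brazil, Argentina and Spain; 6 from USA). MICs were read spectrophotometrically at 530 nm after 24 h incubation. Endpoints were complete or nearly complete (≥95%) inhibition for amphotericin B, and ≥50% inhibition for azoles and caspofungin, relative to drug-free control. Isolates were tallied as cumulative % per MIC.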

Wickerhamomyces anomalus [2] = test: Antimicrobial susceptibility of Pichia anomala from nosocomial fungemia patient assessed as percent susceptible isolates at 0.03 ug/ml by EUCAST method; procedure, shortened: as §1
Wickerhamomyces anomalus [3] = test: Antimicrobial susceptibility of Pichia anomala from nosocomial fungemia patient assessed as percent susceptible isolates at 0.06 ug/ml by EUCAST method; procedure, shortened: as §1
Wickerhamomyces anomalus [4] = test: Antimicrobial susceptibility of Pichia anomala from nosocomial fungemia patient assessed as percent susceptible isolates at 0.12 ug/ml by EUCAST method; procedure, shortened: as §1
Wickerhamomyces anomalus [5] = test: Antimicrobial susceptibility of Pichia anomala from nosocomial fungemia patient assessed as percent susceptible isolates at 0.25 ug/ml by EUCAST method
Procedure, shortened: (§2)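 58 P. anomala isolates (52 unrelated bloodstream isolates from Brazil, Argentina and Spain; 6 from unknown US clinical specimens). EUCAST broth microdilution, 24 h incubation, spectrophotometric reading at 530 nm. The MIC endpoint was ≥95% inhibition versus the drug-free control for the polyene and ≥50% for azoles and the echinocandin. Cumulative % of isolates inhibited at each MIC was recorded.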

Wickerhamomyces anomalus [6] = test: Antimicrobial susceptibility of Pichia anomala from nosocomial fungemia patient assessed as percent susceptible isolates at 0.5 ug/ml by EUCAST method; procedure, shortened: as §1
Wickerhamomyces anomalus [7] = test: Antimicrobial susceptibility of Pichia anomala from nosocomial fungemia patient assessed as percent susceptible isolates at 1 ug/ml by EUCAST method; procedure, shortened: as §1
Wickerhamomyces anomalus [8] = test: Antimicrobial susceptibility of Pichia anomala from nosocomial fungemia patient assessed as percent susceptible isolates by CLSI method
Procedure, shortened: as §2, with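 “CLSI” for “EUCAST”, “48” for “24”, “read” for “spectrophotometric reading”, “well” for “control”, “recorded, with susceptibility assigned by CLSI interpretive criteria.” for “recorded.”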

Wickerhamomyces anomalus [9] = test: Antimicrobial susceptibility of Pichia anomala from nosocomial fungemia patient assessed as percent susceptible isolates by EUCAST method; procedure, shortened: as §1
Wickerhamomyces anomalus [10] = test: Antimicrobial susceptibility of Pichia anomala from nosocomial fungemia patient assessed as percent susceptible isolates at 0.015 ug/ml by CLSI method
Procedure, shortened: (§3)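 CLSI broth microdilution on 58 P. anomala isolates: 52 unrelated bloodstream isolates (36 Brazil, 13 Argentina, 3 Spain) and 6 from unknown clinical specimens (USA). Fluconazole was tested at 0.12–64 µg/ml. MICs were read spectrophotometrically at 530 nm after 48 h. Endpoints were ≥95% inhibition vs drug-free control for amphotericin B, and ≥50% for azoles and caspofungin. Results are given as cumulative % of isolates at each MIC.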

Wickerhamomyces anomalus [11] = test: Antimicrobial susceptibility of Pichia anomala from nosocomial fungemia patient assessed as percent susceptible isolates at 0.03 ug/ml by CLSI method; procedure, shortened: as §3
Wickerhamomyces anomalus [12] = test: Antimicrobial susceptibility of Pichia anomala from nosocomial fungemia patient assessed as percent susceptible isolates at 0.06 ug/ml by CLSI method; procedure, shortened: as §3
Wickerhamomyces anomalus [13] = test: Antimicrobial susceptibility of Pichia anomala from nosocomial fungemia patient assessed as percent susceptible isolates at 0.12 ug/ml by CLSI method
Procedure, shortened: as §2, with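 “CLSI” for “EUCAST”, “48” for “24”, “read” for “spectrophotometric reading”, “well” for “control”, “recorded, with susceptibility assigned by CLSI interpretive criteria.” for “recorded.”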

Wickerhamomyces anomalus [14] = test: Antimicrobial susceptibility of Pichia anomala from nosocomial fungemia patient assessed as percent susceptible isolates at 0.25 ug/ml by CLSI method; procedure, shortened: as §3
Wickerhamomyces anomalus [15] = test: Antimicrobial susceptibility of Pichia anomala from nosocomial fungemia patient assessed as percent susceptible isolates at 0.5 ug/ml by CLSI method
Procedure, shortened: as §2, with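 “CLSI” for “EUCAST”, “48” for “24”, “read” for “spectrophotometric reading”, “well” for “control”, “recorded, with susceptibility assigned by CLSI interpretive criteria.” for “recorded.”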

Wickerhamomyces anomalus [16] = test: Antimicrobial susceptibility of Pichia anomala from nosocomial fungemia patient assessed as percent susceptible isolates at 1 ug/ml by CLSI method; procedure, shortened: as §3
Wickerhamomyces anomalus [17] = test: Antimicrobial susceptibility of Pichia anomala from nosocomial fungemia patient assessed as percent susceptible isolates at 16 ug/ml by CLSI method
Procedure, shortened: as §2, with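 “CLSI” for “EUCAST”, “48” for “24”, “read” for “spectrophotometric reading”, “well” for “control”, “recorded, with susceptibility assigned by CLSI interpretive criteria.” for “recorded.”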

Wickerhamomyces anomalus [18] = test: Antimicrobial susceptibility of Pichia anomala from nosocomial fungemia patient assessed as percent susceptible isolates at 2 ug/ml by EUCAST method; procedure, shortened: as §2
Wickerhamomyces anomalus [19] = test: Antimicrobial susceptibility of Pichia anomala from nosocomial fungemia patient assessed as percent susceptible isolates at 4 ug/ml by EUCAST method; procedure, shortened: as §2
Wickerhamomyces anomalus [20] = test: Antimicrobial susceptibility of Pichia anomala from nosocomial fungemia patient assessed as percent susceptible isolates at 8 ug/ml by EUCAST method; procedure, shortened: as §2
Wickerhamomyces anomalus [21] = test: Antimicrobial susceptibility of Pichia anomala from nosocomial fungemia patient assessed as percent susceptible isolates at 16 ug/ml by EUCAST method; procedure, shortened: as §2
Wickerhamomyces anomalus [22] = test: Antimicrobial susceptibility of Pichia anomala from nosocomial fungemia patient assessed as percent susceptible isolates at 2 ug/ml by CLSI method
Procedure, shortened: as §2, with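 “CLSI” for “EUCAST”, “48” for “24”, “read” for “spectrophotometric reading”, “well” for “control”, “recorded, with susceptibility assigned by CLSI interpretive criteria.” for “recorded.”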

Wickerhamomyces anomalus [23] = test: Antimicrobial susceptibility of Pichia anomala from nosocomial fungemia patient assessed as percent susceptible isolates at 4 ug/ml by CLSI method
Procedure, shortened: as §2, with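 “CLSI” for “EUCAST”, “48” for “24”, “read” for “spectrophotometric reading”, “well” for “control”, “recorded, with susceptibility assigned by CLSI interpretive criteria.” for “recorded.”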

Wickerhamomyces anomalus [24] = test: Antimicrobial susceptibility of Pichia anomala from nosocomial fungemia patient assessed as percent susceptible isolates at 8 ug/ml by CLSI method
Procedure, shortened: as §2, with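 “CLSI” for “EUCAST”, “48” for “24”, “read” for “spectrophotometric reading”, “well” for “control”, “recorded, with susceptibility assigned by CLSI interpretive criteria.” for “recorded.”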

Row | SMILES | Activity (Wickerhamomyces anomalus [1]) | Activity (Wickerhamomyces anomalus [2]) | Activity (Wickerhamomyces anomalus [3]) | Activity (Wickerhamomyces anomalus [4]) | Activity (Wickerhamomyces anomalus [5]) | Activity (Wickerhamomyces anomalus [6]) | Activity (Wickerhamomyces anomalus [7]) | Activity (Wickerhamomyces anomalus [8]) | Activity (Wickerhamomyces anomalus [9]) | Activity (Wickerhamomyces anomalus [10]) | Cumulative percent of isolates inhibited (Wickerhamomyces anomalus [11]) | Cumulative percent of isolates inhibited (Wickerhamomyces anomalus [12]) | Activity (Wickerhamomyces anomalus [13]) | Cumulative percent of isolates inhibited (Wickerhamomyces anomalus [14]) | Cumulative percent of isolates inhibited (Wickerhamomyces anomalus [15]) | Activity (Wickerhamomyces anomalus [16]) | further results
1 | C[C@@H]1[C@H](O)[C@@H](C)/C=C/C=C/C=C/C=C/C=C/C=C/C=C/[C@H](O[C@@H]2O[C@H](C)[C@@H](O)[C@H](N)[C@@H]2O)C[C@@H]2O[C@](O)(C[C@@H](O)C[C@@H](O)[C@H](O)CC[C@@H](O)C[C@@H](O)CC(=O)O[C@H]1C)C[C@H](O)[C@H]2C(=O)O [AMPHOTERICIN B] | 0% | 0% | 0% | 15.5% | 55.1% | 94.7% | 100% | 100% | 100% | 0% | 0% | 0% | 12% | 36% | 88% | 100% | –
2 | CC[C@H](C)C[C@H](C)CCCCCCCCC(=O)N[C@H]1C[C@@H](O)[C@@H](NCCN)NC(=O)[C@@H]2[C@@H](O)CCN2C(=O)[C@H]([C@H](O)CCN)NC(=O)[C@H]([C@H](O)[C@@H](O)c2ccc(O)cc2)NC(=O)[C@@H]2C[C@@H](O)CN2C(=O)[C@H]([C@@H](C)O)NC1=O [CASPOFUNGIN] | 0% | 12% | 70.6% | 100% | – | – | – | 100% | 100% | 0% | 1.7% | 17.2% | 84.5% | 100% | – | – | –
3 | OC(Cn1cncn1)(Cn1cncn1)c1ccc(F)cc1F [FLUCONAZOLE] | 0% | 0% | 0% | 0% | 0% | 0% | 0% | 96.6% | 93% | 0% | – | – | 0% | – | 0% | 0% | Activity (Wickerhamomyces anomalus [17]): 100%; Activity (Wickerhamomyces anomalus [18]): 22.4%; Activity (Wickerhamomyces anomalus [19]): 55.1%; Activity (Wickerhamomyces anomalus [20]): 96.5%; Activity (Wickerhamomyces anomalus [21]): 100%; Activity (Wickerhamomyces anomalus [11]): 0%; Activity (Wickerhamomyces anomalus [12]): 0%; Activity (Wickerhamomyces anomalus [14]): 0%; Activity (Wickerhamomyces anomalus [22]): 15.5%; Activity (Wickerhamomyces anomalus [23]): 56.8%; Activity (Wickerhamomyces anomalus [24]): 93%
4 | CCC(C)n1ncn(-c2ccc(N3CCN(c4ccc(OCC5COC(Cn6cncn6)(c6ccc(Cl)cc6Cl)O5)cc4)CC3)cc2)c1=O (stereo not given) [ITRACONAZOLE] | 0% | 0% | 7% | 39.5% | 91.2% | 98.2% | 100% | 36.2% | 39.6% | 1.7% | 0% | 12% | 36.1% | 74.1% | 96.5% | 100% | –
5 | C[C@@H](c1ncncc1F)[C@](O)(Cn1cncn1)c1ccc(F)cc1F [VORICONAZOLE] | 0% | 3.4% | 29.3% | 65.5% | 100% | – | – | 100% | 100% | 0% | 3.4% | 18.9% | 39.6% | 96.5% | 100% | – | –
